# CHRM1 agonist = agonists of human M1 muscarinic receptor; CHO-K1 hM1, Fluo-8 calcium fluorescence, agonist mode; 0% DMSO, 100% acetylcholine EC100; AID 588814; 360,000 tested, 0.33% active; P11229; activation, % at 3 µM;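 active = activation above the run's mean compound activation plus 3 SD, cut at about 16% in these data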;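 also: peak over basal fluorescence ratio within a 140 s kinetic read after compound addition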
# TAAR1 ag = human TAAR1 agonism; 360,000 tested, 0.99% active; AID 624467; Q96RJ0; CHO RD-HGA16 TAAR1, Fluo-8 calcium fluorescence; vehicle wells 0%, saturating PEA agonist 100%; activation, % at 3 µM;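 active = activation above the mean activation of all test compounds in the run plus 3 SD, cut at about 38% in these data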
#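 System: CHO-derived RD-HGA16 cells with stable Gα16 and human TAAR1 / Times: 17-24 h plating, Fluo-8 75 min 37 °C, 30 min RT / Technique: calcium-sensitive Fluo-8 signal, excitation 470-495, emission 515-575 nm / Measure: % activation relative to PEA EC100 response / Benchmarks: DMSO and PEA EC100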
# m5-HT2A agonist = activates the mouse 5-HT2A serotonin receptor. CHO-K1 mHTR2A beta-arrestin complementation, luminescence; percent of 30 µM serotonin response. P35363. activation, % at 7.6 µM. 360,000 tested, 0.66% active;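 active = activation above a run cutoff, the mean activation of all tested compounds plus 3 SD, cut at about 14% in these data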;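 also: 0% = plate median of compound wells and 100% = 30 µM serotonin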
# Target sequence (P35363 whole entry, looked up): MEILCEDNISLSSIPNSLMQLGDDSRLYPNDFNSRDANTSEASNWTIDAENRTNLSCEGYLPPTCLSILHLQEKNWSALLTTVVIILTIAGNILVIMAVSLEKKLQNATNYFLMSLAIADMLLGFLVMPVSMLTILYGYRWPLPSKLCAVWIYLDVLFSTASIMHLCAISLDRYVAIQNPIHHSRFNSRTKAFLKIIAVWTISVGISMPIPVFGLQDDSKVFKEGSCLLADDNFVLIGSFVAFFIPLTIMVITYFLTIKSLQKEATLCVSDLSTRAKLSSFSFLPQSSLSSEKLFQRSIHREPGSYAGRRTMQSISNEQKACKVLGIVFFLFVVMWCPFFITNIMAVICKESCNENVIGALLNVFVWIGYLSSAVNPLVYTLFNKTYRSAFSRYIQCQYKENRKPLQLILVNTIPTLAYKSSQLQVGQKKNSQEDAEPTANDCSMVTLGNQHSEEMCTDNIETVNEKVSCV
# M1 PAM = positive allosteric modulators of human M1 muscarinic receptor; P11229; CHO-K1 hM1, Fluo-8 calcium fluorescence, ACh EC20; 0% = ACh EC20, 100% = maximal ACh; activation, % at 3 µM; 360,000 tested, 0.088% active; AID 588819; in the data active = activation above about 19%, passing the limit was not always enough
# TAAR1 antag = antagonists of human TAAR1. Q96RJ0. CHO RD-HGA16 TAAR1, Fluo-8 calcium fluorescence, antagonist. inhibition, % at 3 µM. 360,000 tested, 1.5% active. AID 624466;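 active = inhibition above a per-plate cutoff, the mean inhibition of test compounds on that plate plus 3 SD, cut at about 49% in these data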;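 also: 0% = DMSO plus EC80 beta-PEA response and 100% = DMSO alone without agonist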
#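 Material: RD-HGA16 CHO cells with stable hTAAR1 and Gα16; Dosing: single nominal final test compound concentration of 3 µM; Schedule: seeding 17-24 h prior, 75-min 37 °C, 30-min RT dye loading; Detection: kinetic Fluo-8 calcium fluorescence measurement; Measure: % inhibition from peak post-agonist over basal fluorescence ratio; Benchmarks: vehicle and agonist controls.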
# M1 antag = human CHRM1 antagonism. 360,000 tested, 1.3% active. AID 588852. CHO-K1 hM1, Fluo-8 calcium fluorescence, ACh EC80 antagonist. inhibition, % at 3 µM. P11229;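 active = percent inhibition above its own plate's cutoff, namely the mean of that plate's compound wells plus 3 SD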;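 also: peak over basal fluorescence ratio during 140 s after agonist addition; 0% = ACh EC80 plus DMSO and 100% = DMSO alone without agonist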
# nonsel antag count = nonselective antagonism, TAAR1 counter-screen; 2,400 tested, 77% active; counterscreen cell line, calcium fluorescence, antagonist mode; AID 651780; shares compounds with TAAR1 antag; inhibition, % at 3 µM; in the data active = inhibition above about 22%;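 also: CHO-Ga16 host cells stimulated with ATP at an EC80 level; 0% = agonist EC80 plus vehicle and 100% = vehicle without agonist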
# TAAR1 ant conf = human TAAR1 antagonism, confirmed; TAAR1-expressing cells, fluorescence antagonist read-out; inhibition, % at 3 µM; 2,400 tested, 40% active; AID 651785; shares compounds with TAAR1 antag; in the data active = inhibition above about 49%;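 also: CHO-Ga16 host cells challenged with agonist PEA near its EC80; 0% = agonist at EC80 plus vehicle and 100% = vehicle with no agonist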
# Ga16 nonsel ag = counter-screen for TAAR1 antagonists: nonselective Ga16 agonists | Ga16-expressing cells, calcium fluorescence, agonist counterscreen | activation, % at 3 µM | shares compounds with TAAR1 antag | 2,400 tested, 18% active | AID 651953; in the data active = activation above about 12%;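 also: 0% = vehicle wells and 100% = saturating stimulus response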
# TAAR1 ag counter = activates human TAAR1 in antagonist counter-screen | shares compounds with TAAR1 antag | hTAAR1 cell line, fluorescence activation, agonist mode | activation, % at 3 µM | 2,400 tested, 2% active | AID 651955; in the data active = activation above about 37%;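 also: CHO cells stably expressing TAAR1 with calcium dye readout; 0% = DMSO vehicle and 100% = full agonist response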
# * = called active by the depositor; . = no result shown. An excerpt weighted towards active compounds, which were near 3.9% of everything screened.
SMILES,CHRM1 agonist,TAAR1 ag,m5-HT2A agonist,M1 PAM,TAAR1 antag,M1 antag,nonsel antag count,TAAR1 ant conf,Ga16 nonsel ag,TAAR1 ag counter
O=C(Nc1cccc(-c2nnc(-c3ccccc3)o2)c1)c1ccco1,-2,12,3,3,50*,-4,29*,44,7,13
COc1ccc(CN2CCN(C(c3ccc(F)cc3)c3ccc(F)cc3)CC2)c(OC)c1OC,-6,2,-9,-22,56*,22,19,29,5,11
Cc1cccc(N(C)S(=O)(=O)c2c[nH]c3ccc([N+](=O)[O-])cc23)c1,-2,4,2,-4,57*,8,32*,43,5,1
ON=Cc1ccnc2ccccc12,-1,1,5,3,-6,-6,.,.,.,.
Cc1nc(-c2cccc(NC(=O)COc3ccc(Cl)cc3)c2)cs1,-2,0,6,-3,55*,0,30*,43,5,0
CCOC(=O)C1CCCN(C(=O)CN2C(=O)/C(=C/c3ccc(OC)cc3)Oc3ccccc32)C1 (configuration not stated),-7,2,2,-3,7,5,.,.,.,.
Cc1ccc(S(=O)(=O)N2CCOCC2)cc1NC(=O)COC(=O)CNC(=O)c1ccccc1,-4,4,3,2,0,0,.,.,.,.
O=C(O)Cc1cn(-c2ccccc2)nc1-c1ccccc1,-4,0,1,7,-10,-3,.,.,.,.
COc1cccc(N=c2oc3cc(O)ccc3cc2C(=O)NCC2CCCO2)c1 (configuration not stated),-2,13,1,-3,58*,10,35*,55*,11,18
CN1C(=O)N(C)N(Cc2ccccc2)C(=O)N1Cc1ccccc1,.,3,.,.,-26,.,.,.,.,.
N#Cc1ccc(S(=O)(=O)N2CCCc3nc(-c4ccccc4)ccc32)cc1,.,0,.,.,-1,.,.,.,.,.
C(#Cc1ccccc1)CN1CCCCC1,-15,0,1,-6,-9,1,.,.,.,.
Cc1cccc(Cn2nc(C(C)(C)C)cc2C(=O)Nc2ccc(F)cc2)c1,4,5,-1,13,70*,-13,31*,48,3,6
CCn1c(SCC(=O)N2c3ccccc3CCc3ccccc32)nc2c1c(=O)n(C)c(=O)n2C,-2,6,-2,-1,14,7,.,.,.,.
COc1ccc(COc2cc(-c3cccc(OC)c3)nc3ccc(NC(=O)c4cccnc4)cc23)cc1,-2,12,-7,-19,69*,31,35*,47,6,8
COc1ccc(Cl)cc1NC(=O)NNC(=O)C(=O)Nc1ccc(F)cc1,6,3,1,5,-15,-12,.,.,.,.
CC(C)=NNc1nc2c(c(=O)[nH]c(=O)n2C)n1CCCc1ccccc1,-2,2,-4,3,-9,-1,.,.,.,.
CN(CC(=O)Nc1cccc(F)c1)CC(=O)Nc1cccc(S(=O)(=O)N2CCCCCC2)c1,-1,20,-6,-10,61*,26,21,44,12*,15
CCC(=O)Nc1ccc(NC(=O)CSc2nnnn2C2CCCC2)cc1C,1,8,5,3,-13,-3,.,.,.,.
CC1(C)N=C(SCC(=O)Nc2ccccc2)C(c2ccc(Cl)cc2)=N1,1,8,8,-2,54*,12,20,22,7,2
CC1CN(c2ccc([N+](=O)[O-])nc2)CC(C)O1 (configuration not stated),-2,0,-1,7,-16,-8,.,.,.,.
CCOc1cc2c(cc1OC)C(c1cccc([N+](=O)[O-])c1)NCC2 (configuration not stated),-3,0,2,1,106*,-1,4,7,3,6
CN(c1ccccc1)S(=O)(=O)c1cc(C(=O)N2CCN(c3ccccn3)CC2)ccc1Cl,-1,7,-8,-9,60*,17,19,34,6,5
COc1ccc(CN(C)CC(=O)Nc2cccc(S(=O)(=O)N3CCCC3)c2)cc1F,-7,16,-4,-5,64*,-2,8,6,0,-2
CCOc1cc(/C=N/NC(=O)C(O)(c2ccccc2)c2ccccc2)ccc1OC(=O)c1ccco1,-2,14,-2,-6,80*,10,33*,56*,8,7
CC(=O)CCc1ccc(OCC(=O)Nc2cccc(S(=O)(=O)N(C)c3ccccc3)c2)cc1,-1,10,-4,-14,74*,12,35*,52*,11,8
COc1ccc(C2CC(=O)C(c3ccccc3OC)=CN2Cc2ccccc2)cc1 (configuration not stated),.,6,.,.,56*,.,21,37,5,5
COc1ccc(NS(=O)(=O)c2cc(NC(=O)Cc3cccs3)ccc2C)cc1,-9,1,6,6,-3,-5,.,.,.,.
O=C(NCc1nc2ccccc2[nH]1)C1=C[C@@H](c2ccc(C(F)(F)F)cc2)C[C@@H](OCc2ccc(CO)cc2)O1,-8,12,-2,3,52*,-6,25*,23,5,6
Cc1cc(Br)ccc1NC(=O)c1ccccc1-c1ccccc1,-9,1,-5,0,57*,-1,3,1,2,2

# Assay outcomes as filed in PubChem.
